In ChEMBL document CHEMBL3792275 (Bioorg Med Chem Lett, 2016):
The source made the active and inactive calls. No cut-off for these calls is given here.

How the values were obtained:
[1] = target: 72 kDa type IV collagenase (Homo sapiens, UniProt P08253); assay: Inhibition of human recombinant MMP2 using Mca-Pro-Leu-Gly-Leu-Dpa-Ala-Arg-NH2 as substrate preincubated for 60 mins followed by substrate addition by fluorimetric analysis
[2] = target: MMP-2/MMP-9 (Homo sapiens) (UniProt P08253+P14780); assay: Selectivity ratio of IC50 for human recombinant MMP9 to IC50 for human recombinant MMP2
Method in brief: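 IC50 values against MMP-2 and MMP-9 were each measured by a fluorimetric enzyme assay, with a reference inhibitor run alongside as positive control. The selectivity ratio is the MMP-9 IC50 divided by the MMP-2 IC50.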

[3] = target: Matrix metalloproteinase-9 (Homo sapiens, UniProt P14780); assay: Inhibition of human recombinant MMP9 using Mca-Pro-Leu-Gly-Leu-Dpa-Ala-Arg-NH2 as substrate preincubated for 60 mins followed by substrate addition by fluorimetric analysis
Matrix metalloproteinase-9, sequence (P14780 whole entry): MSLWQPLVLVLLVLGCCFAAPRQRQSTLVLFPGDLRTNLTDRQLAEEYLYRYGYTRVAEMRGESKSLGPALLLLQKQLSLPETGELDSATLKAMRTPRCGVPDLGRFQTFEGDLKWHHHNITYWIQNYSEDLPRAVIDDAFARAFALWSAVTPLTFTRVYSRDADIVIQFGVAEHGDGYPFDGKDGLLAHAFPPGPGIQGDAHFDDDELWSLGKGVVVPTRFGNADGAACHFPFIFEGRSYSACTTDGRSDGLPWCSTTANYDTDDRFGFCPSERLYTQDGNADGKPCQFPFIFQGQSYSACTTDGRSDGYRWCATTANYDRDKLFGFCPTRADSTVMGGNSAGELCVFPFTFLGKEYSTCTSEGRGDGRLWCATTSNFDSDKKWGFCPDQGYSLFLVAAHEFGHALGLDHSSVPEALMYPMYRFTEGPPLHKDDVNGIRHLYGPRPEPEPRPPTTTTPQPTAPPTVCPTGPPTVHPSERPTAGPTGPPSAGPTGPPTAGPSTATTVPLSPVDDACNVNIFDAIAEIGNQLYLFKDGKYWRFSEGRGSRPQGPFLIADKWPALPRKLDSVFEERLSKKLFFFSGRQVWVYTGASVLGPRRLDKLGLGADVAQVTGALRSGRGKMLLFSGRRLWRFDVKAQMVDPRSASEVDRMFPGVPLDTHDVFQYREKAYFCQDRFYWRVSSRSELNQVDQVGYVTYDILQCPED

[4] = Lipid-water partition coefficient, logP of compound; type: physicochemical
[5] = Terminal half life in Sprague-Dawley rat at 10 mg/kg, iv by LC-MS/MS method; type: ADME, organism-based; conditions: in vivo, read-out: beta t1/2 (converted)
Method in brief: (§1)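 Sprague-Dawley rats were dosed at 10 mg/kg, either intravenously or orally. AUC0-24h, AUC0-∞, Vz, t1/2z and CLz were derived for each route.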

[6] = AUC (0 to 24 hrs) in Sprague-Dawley rat at 10 mg/kg, iv by LC-MS/MS method; type: ADME, organism-based; design: time < 24 hr, dose 10 mg/kg, route intravenous; conditions: in vivo
[7] = AUC (0 to infinity) in Sprague-Dawley rat at 10 mg/kg, iv after 15 mins to 24 hrs by LC-MS/MS method; type: ADME, organism-based; design: dose 10 mg/kg, time infinity, route intravenous; conditions: in vivo
[8] = Apparent clearance in Sprague-Dawley rat at 10 mg/kg, iv after 15 mins to 24 hrs by LC-MS/MS method; type: ADME, organism-based; conditions: in vivo, read-out: CL(app) (converted); method in brief: as §1
[9] = Oral bioavailability in Sprague-Dawley rat at 10 mg/kg by LC-MS/MS method; type: ADME, organism-based; conditions: in vivo
[10] = Apparent volume of distribution in Sprague-Dawley rat at 10 mg/kg, iv after 15 mins to 24 hrs by LC-MS/MS method; type: ADME, organism-based; conditions: in vivo, read-out: Vz (converted); method in brief: as §1
[11] = AUC (0 to infinity) in Sprague-Dawley rat at 10 mg/kg, po after 15 mins to 24 hrs by LC-MS/MS method; type: ADME, organism-based; design: dose 10 mg/kg, route oral, time infinity; conditions: in vivo
[12] = Terminal half life in Sprague-Dawley rat at 10 mg/kg, po by LC-MS/MS method; type: ADME, organism-based; conditions: in vivo, read-out: beta t1/2 (converted); method in brief: as §1
HEY [13] = assay: Antimigratory activity in human HEY cells at 50 uM after 24 hrs by crystal violet staining-based Transwell assay; type: functional
Method in brief: (§2)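 Human ovarian cancer HEY cells were tested in a matrigel-based Transwell invasion assay, with cells invading the matrigel membrane and migrating from the upper to the lower chamber. Treatment was at 12.5, 25 and 50 µM for 24 h, with a DMSO control. Cells per view were counted after crystal violet staining. Treated groups were compared with control by t test.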

HEY [14] = assay: Antiinvasive activity in human HEY cells assessed as reduction in number of cells invading matrigel membrane at 50 uM after 24 hrs by crystal violet staining-based Transwell assay; type: functional; design: scale not given: the % may be the effect or the level left; method in brief: as §2
[15] = AUC (0 to 24 hrs) in Sprague-Dawley rat at 10 mg/kg, po by LC-MS/MS method; type: ADME, organism-based; design: dose 10 mg/kg, time < 24 hr, route oral; conditions: in vivo
Rattus norvegicus = assay: Apparent volume of distribution in Sprague-Dawley rat at 10 mg/kg, po after 15 mins to 24 hrs by LC-MS/MS method; type: ADME, organism-based; conditions: in vivo; method in brief: as §1
HEY [16] = assay: Cytotoxicity against human HEY cells at 6.25 to 100 uM after 48 hrs by MTT assay relative to control; type: cell-based
Method in brief: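 HEY cell viability was measured by MTT assay after exposure to 6.25–100 µM, with DMSO as control. Medium was checked by microscope for solid particles.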

[17] = Apparent clearance in Sprague-Dawley rat at 10 mg/kg, po after 15 mins to 24 hrs by LC-MS/MS method; type: ADME, organism-based; conditions: in vivo, read-out: CL(app) (converted); method in brief: as §1
HEY [18] = assay: Antimigratory activity in human HEY cells after 24 hrs by crystal violet staining-based Transwell assay; type: functional, cell-based; method in brief: as §2
HEY [19] = assay: Antiinvasive activity in human HEY cells assessed as reduction in number of cells invading matrigel membrane after 24 hrs by crystal violet staining-based Transwell assay; type: functional, cell-based; method in brief: as §2

72 kDa type IV collagenase, sequence (P08253 whole entry): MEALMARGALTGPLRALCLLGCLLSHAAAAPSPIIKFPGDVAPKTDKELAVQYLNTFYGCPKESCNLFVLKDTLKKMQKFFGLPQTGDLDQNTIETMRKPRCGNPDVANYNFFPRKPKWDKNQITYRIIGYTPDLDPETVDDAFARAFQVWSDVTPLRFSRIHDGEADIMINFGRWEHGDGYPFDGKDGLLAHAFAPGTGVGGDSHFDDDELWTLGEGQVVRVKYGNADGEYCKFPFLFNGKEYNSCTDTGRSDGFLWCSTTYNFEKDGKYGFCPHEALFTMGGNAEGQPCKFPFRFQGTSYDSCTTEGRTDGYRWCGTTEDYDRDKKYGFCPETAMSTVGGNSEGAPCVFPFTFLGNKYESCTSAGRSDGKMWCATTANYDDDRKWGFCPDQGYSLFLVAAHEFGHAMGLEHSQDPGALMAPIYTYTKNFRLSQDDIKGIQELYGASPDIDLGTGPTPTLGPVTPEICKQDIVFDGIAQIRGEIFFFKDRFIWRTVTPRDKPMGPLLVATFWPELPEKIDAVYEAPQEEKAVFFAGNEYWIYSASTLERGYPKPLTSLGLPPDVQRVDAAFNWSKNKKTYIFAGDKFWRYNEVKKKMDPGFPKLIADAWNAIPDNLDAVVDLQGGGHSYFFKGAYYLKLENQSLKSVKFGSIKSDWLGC

Row | Compound | IC50 [1] [µM] | Ratio IC50 [2] | IC50 [3] [µM] | other results
1 | CNC(=O)[C@H](Cc1c[nH]c2ccccc12)NC(=O)[C@@H](CC(=O)Nc1ccc(C(F)(F)F)cc1N)CC(C)C | > 10 | inactive | > 10 | –
2 | CNC(=O)[C@H](Cc1c[nH]c2ccccc12)NC(=O)[C@@H](CC(=O)Nc1cccc(N)c1)CC(C)C | 0.00205 | 6.59 | 0.0135 | –
3 | CNC(=O)[C@H](Cc1c[nH]c2ccccc12)NC(=O)[C@@H](CC(=O)Nc1ccc(C(=O)c2ccccc2)cc1N)CC(C)C | > 10 | inactive | > 10 | –
4 | CNC(=O)[C@H](Cc1c[nH]c2ccccc12)NC(=O)[C@@H](CC(=O)NO)CC(C)C [ILOMASTAT] | – | – | – | logP [4]: 1.04; half-life [5]: 0.25 h; AUC(0-t) at 24 h [6]: 2.51 µg·h/mL; AUC(0-inf) [7]: 2.51 µg·h/mL; clearance [8]: 3.99 L/h/kg; bioavailability [9]: 0%; Vd [10]: 1.43 L/kg
5 | CNC(=O)[C@H](Cc1c[nH]c2ccccc12)NC(=O)[C@@H](CC(=O)Nc1ccc(Br)cc1N)CC(C)C | 0.0218 | 1.25 | 0.0273 | –
6 | CNC(=O)[C@H](Cc1c[nH]c2ccccc12)NC(=O)[C@@H](CC(=O)Nc1ccc(C)cc1N)CC(C)C | > 10 | inactive | 7.3 | –
7 | CNC(=O)[C@H](Cc1c[nH]c2ccccc12)NC(=O)[C@@H](CC(=O)Nc1ccc(F)cc1N)CC(C)C | 0.0022 | 3.52 | 0.00775 | –
8 | CNC(=O)[C@H](Cc1c[nH]c2ccccc12)NC(=O)[C@@H](CC(=O)Nc1ccccc1N)CC(C)C | 0.00019 | 8310 | 1.58 | AUC(0-inf) [11]: 0.14 µg·h/mL; half-life [12]: 5.64 h; Activity (HEY [13]): 84.6%; logP [4]: 1.91; Activity (HEY [14]): 84.6%; half-life [5]: 7.88 h; AUC(0-t) at 24 h [15]: 0.0362 µg·h/mL; AUC(0-t) at 24 h [6]: 3.07 µg·h/mL; Vz (Rattus norvegicus): 579.41 L/kg; Activity (HEY [16]): Non-toxic; CL/F [17]: 71.2 L/h/kg; AUC(0-inf) [7]: 3.21 µg·h/mL; Activity (HEY [18]): Dose-dependent effect; clearance [8]: 3.13 L/h/kg; bioavailability [9]: 4%; Vd [10]: 35.8 L/kg; Activity (HEY [19]): Dose-dependent effect
9 | CNC(=O)[C@H](Cc1c[nH]c2ccccc12)NC(=O)[C@@H](CC(=O)Nc1ccccc1NC(C)=O)CC(C)C | > 10 | inactive | 0.155 | –
